Assay results as given in ChEMBL document CHEMBL3132837, “VUT-MK142 : a new cardiomyogenic small molecule promoting the differentiation of pre-cardiac mesoderm into cardiomyocytes” (2013).
Activity calls are given as the source filed them. No cut-off for these calls is given here.

Tests used:
C2C12 [1] = experiment: Cardiomyogenic activity in mouse C2C12 cells assessed as upregulation of ANF gene expression at 1 uM after 7 days by luciferase reporter assay relative to control; assay type: functional, cell-based
Outline: (§1)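 P19 and C2C12 cells transiently transfected with rat ANF promoter firefly luciferase plasmid plus pRL-SV40 Renilla control one day before treatment. P19: 7 days in induction medium (MEM-alpha, 5% FBS). C2C12: 7 days in differentiation medium (2% horse serum), compound added at the switch. Compound 1 μM, DMSO 0.005% in all wells, media refreshed twice. Dual-luciferase read-out, Renilla-normalised, expressed relative to DMSO control; n=3–10 independent preparations; 10 nM retinoic acid in P19 as positive control.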

P19 [2] = experiment: Cardiomyogenic activity in mouse P19 cells assessed as upregulation of ANF gene expression at 1 uM after 7 days by luciferase reporter assay relative to control; assay type: functional, cell-based; outline: as §1
[3] = Cardiomyogenesis in mouse cardiovascular progenitor cells assessed as upregulation of brachyury gene expression at 1 uM by RT-PCR analysis; assay type: functional
[4] = Cardiomyogenesis in mouse cardiovascular progenitor cells assessed as upregulation of tropomyosin gene expression at 1 uM by RT-PCR analysis; assay type: functional
Mus musculus [5] = organism: Mus musculus; experiment: Cardiomyogenesis in mouse cardiovascular progenitor cells assessed as formation of cardiac bodies at 1 uM compound treated on day 0 to day 5 of myocardial differentiation commitment by phase contrast microscopy relative to control; assay type: functional; details: Heart
Outline: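 A5 CVPCs from newborn mouse hearts, grown in M15 on inactivated SNL76/7 feeders, aggregated into cardiac bodies in hanging drops (900 ± 50 cells per drop, 4.5 days), then plated on gelatine. Compound 1 μM or 0.005% DMSO present days 0–5. Beating CBs scored by microscopy for at least 20 days, 80 CBs per experiment, normalised daily to DMSO control.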

Mus musculus [6] = organism: Mus musculus; experiment: Cardiomyogenesis in mouse cardiovascular progenitor cells assessed as formation of cardiac bodies at 1 uM compound by phase contrast microscopy relative to control; details: Heart
C2C12 [7] = experiment: Cardiomyogenic activity in mouse C2C12 cells assessed as upregulation of Nkx2.5 gene expression at 1 uM after 7 days by luciferase reporter assay relative to control; assay type: functional
Outline: (§2)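 Nkx2.5 promoter firefly luciferase plasmid (pGL3b backbone) co-transfected with Renilla control one day before treatment. P19 cells treated in MEM-alpha/5% FBS induction medium; C2C12 cells treated in 2% horse serum differentiation medium. Compound 1 μM or 0.005% DMSO for 7 days, media refreshed twice. Dual-luciferase activity expressed as fold over DMSO control; paired two-tailed t-test on raw data.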

[8] = Cardiomyogenesis in mouse cardiovascular progenitor cells assessed as upregulation of Mesp1 gene expression at 1 uM by RT-PCR analysis; assay type: functional
[9] = Cardiomyogenesis in mouse cardiovascular progenitor cells assessed as upregulation of Gata4 gene expression at 1 uM by RT-PCR analysis; assay type: functional
[10] = Cardiomyogenesis in mouse cardiovascular progenitor cells assessed as upregulation of Eomes gene expression at 1 uM by RT-PCR analysis; assay type: functional
[11] = Cardiomyogenesis in mouse cardiovascular progenitor cells assessed as upregulation of Nkx2.5 gene expression at 1 uM by RT-PCR analysis; assay type: functional
[12] = Cardiomyogenesis in mouse cardiovascular progenitor cells assessed as upregulation of Mef2C gene expression at 1 uM by RT-PCR analysis; assay type: functional
P19 [13] = experiment: Cardiomyogenic activity in mouse P19 cells assessed as upregulation of Nkx2.5 gene expression at 1 uM after 7 days by luciferase reporter assay relative to control; assay type: functional; outline: as §2
Mus musculus [14] = organism: Mus musculus; experiment: Cardiomyogenesis in mouse cardiovascular progenitor cells assessed as formation of cardiac bodies with beating at 1 uM compound treated on day 5 to day 13 of myocardial differentiation commitment measured on day 11 to 13 by phase contrast microscopy relative to control; assay type: functional; details: Heart

COc1ccc(Nc2cc(NCCO)ncn2)cc1
Activity (C2C12 [1]): Active | Activity (P19 [2]): Active

COc1ccc(Nc2cc(NC3CCCCC3)ncn2)cc1
Activity [3]: Active | Activity [4]: inactive | Activity (Mus musculus [5]): inactive | Activity (Mus musculus [6]): Active | fold change (FC) (C2C12 [7]): 2.2 | Activity [8]: inactive | Activity [9]: inactive | Activity (C2C12 [1]): Active | Activity [10]: inactive | Activity [11]: Active | Activity [12]: Active | fold change (FC) (P19 [13]): 3.1 | Activity (Mus musculus [14]): Active | Activity (P19 [2]): Active

OCCNc1cccc(Nc2ccc(Oc3ccccc3)cc2)n1
Activity (C2C12 [1]): inactive | Activity (P19 [2]): inactive

CCNc1cc(Nc2ccc(OC)cc2)ncn1
Activity (C2C12 [1]): Active

CNc1cc(Nc2ccc(OC)cc2)ncn1
Activity (Mus musculus [5]): inactive | Activity (Mus musculus [6]): inactive | Activity (C2C12 [1]): inactive | Activity (P19 [2]): inactive

COc1ccc(Nc2cccc(NCCO)n2)cc1
Activity (C2C12 [1]): Active | Activity (P19 [2]): Active

COc1ccc(Nc2nccc(NCCO)n2)cc1 [CARDIOGENOL C]
fold change (FC) (C2C12 [7]): 1.4 | Activity (C2C12 [1]): Active | fold change (FC) (P19 [13]): 1.6 | Activity (P19 [2]): Active
